Hits are enriched below; roughly 5.1% of the tested compounds scored in any of these assays.
STAT1 inh: STAT1 signaling inhibitors, primary screen, cell-based, HTS, luciferase reporter. NIH 3T3 STAT1-luciferase reporter, IFN-gamma, luminescence. inhibition, % at 5.5 µM. 200,000 compounds, 0.35% hits. AID 920, 2007;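 active means inhibition above a set limit, the mean inhibition across all tested compounds plus 3 SD, cut at about 34% in these data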;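 further: 0% = IFN-gamma with DMSO and 100% = IFN-gamma with 300 µM nifuroxazide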
APP 5'UTR act: activators of APP 5'UTR luciferase reporter, primary screen, SH-SY5Y cells | SH-SY5Y APP 5'UTR luciferase reporter, luminescence; zero percent = DMSO vehicle wells | activation, % at 2 µM | AID 1276, 2008 | 190,000 compounds, 1% hits;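 active means activation above a set limit, based on mean plus 3 SD of controls, cut at about 140% in these data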
STAT1 act: STAT1 signaling activators, primary screen, cell-based, HTS, luciferase reporter; NIH 3T3 STAT1-luciferase reporter, IFN-gamma, luminescence; 100% = IFN-gamma alone, no compound; activation (% of control), % at 5.5 µM; 200,000 compounds, 2.6% hits;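 active means activation above the screen-wide mean activation plus 3 SD, cut at about 130% in these data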;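 further: raw ratio to IFN-gamma control signal so 100% means no change and 0% no light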
NF-kB neuron act: activators of NF-kB expression in neurons, primary screen, cell-based, HTS; human neuronal cells, NF-kB reporter expression; stronger effect = higher value; fold change at 12.5 µM; 190,000 compounds, 1.6% hits; in the data active means fold change above about 3.3
STAT3 inh: IL-6 driven STAT3 reporter inhibitors, primary screen, U3A cells, luciferase, luminescence, MLSCN library; IL-6 STAT3-luciferase reporter; host cell line lacks STAT1; inhibition, % at 5.5 µM; 190,000 compounds, 0.89% hits;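 active means inhibition above the mean inhibition across all screened compounds plus 3 SD, cut at about 44% in these data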;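 further: 0% = DMSO only wells and 100% = 100 µM nifuroxazide control wells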
STAT3 act: IL-6 driven STAT3 reporter potentiators, primary screen, U3A cells, luciferase, luminescence, MLSCN library; activation (% of control), % at 5.6 µM; 190,000 compounds, 0.91% hits; IL-6 STAT3-luciferase reporter; 100% = signal with IL-6 EC80 alone; AID 871, 2007;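 active means activation above the screen-wide mean of compound activation plus 3 SD, cut at about 130% in these data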;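 further: 0% = background luminescence of wells with medium and substrate only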
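System – human U3A cells carrying STAT3-luciferase construct · Probe or stimulus – Interleukin-6, 33 ng/mL · Schedule – compound 1 h, then IL-6 6 h at 37 °C · Signal – luminescence from STAT3-driven luciferase reporter · Evaluation – percent of IL-6-only median luminescence · Benchmarks – IL-6-only high control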
* hit, by the source's call; / = no result shown.

SMILES	STAT1 inh	APP 5'UTR act	STAT1 act	NF-kB neuron act	STAT3 inh	STAT3 act
CC1=NN(C(=O)c2csc(C(C)C)c2)C(O)(C(F)(F)F)C1 (stereo unspecified)	11	6	90	0.9	2	98
Cc1nn2c(-c3cccc(NC(=O)c4ccco4)c3)nnc2c2ccccc12	-4	-14	102	0.3	24	81
O=C(O)Cc1sc(-c2cccnc2)nc1-c1ccc(Br)cc1	6	14	93	1.1	2	99
Clc1ccccc1N/N=C/c1ccc2c(c1)OCO2	-39	114	135*	3.1	-3	106
O=C1C2C(C(=O)N1/N=C/c1cccc([N+](=O)[O-])c1)C1C=CC2C12CC2 (stereo unspecified)	-26	8	124	0.73	-18	113
CCC(C)(C)C1CCC(=NNC(=S)Nc2ccccc2)CC1 (stereo unspecified)	6	152*	93	1.2	11	93
O=C(N/N=C/c1ccncc1)c1ccc2c(c1)OCO2	-9	1	107	1.3	-4	106
Nc1cc(-c2ccc(Cl)cc2)nn1-c1ccccc1	-51	88	149*	2.6	11	91
CC(C)CC(=O)NC1(C(F)(F)F)C(=O)N(CC(C)C)C2=C1C(=O)CC(C)(C)C2 (stereo unspecified)	6	-6	95	1	0	102
COc1cc2cc3c(N)c(C(=O)NCc4ccco4)sc3nc2cc1OC	-51	29	146*	0.98	15	92
Cc1cc(OCc2nc(-c3cccs3)no2)cc(C)c1Cl	-2	10	102	1.4	12	94
O=C(Nc1ccc2c(c1)OCCO2)C1CCC1	-4	16	104	1.3	4	99
O=C(NCCCc1ccccc1)c1ccccc1	-32	21	129*	2	-8	111
COc1cc(NC(=O)COc2ccccc2[N+](=O)[O-])ccc1NC(=O)c1cccs1	-44	-6	141*	1.2	24	83
O=C(Nc1ccccc1)N1CCSCC1	-7	-2	107	1.7	-3	105
O=c1c2ccccc2nc(-c2cccs2)n1-c1ccc2ccccc2c1	0	26	100	1.2	-2	102
CCc1sc(C(=O)N2CCc3ccccc32)cc1C	-36	189*	134*	8.3*	23	84
CC(C)CCSc1nc2ccccc2[nH]1	-31	100	129*	1.1	11	91
CN(C)C(CNC(=O)c1cc(S(=O)(=O)N(C)c2ccccc2)ccc1Cl)c1cccs1 (stereo unspecified)	7	-18	92	0.85	-6	107
Cc1ccccc1NC(=O)Nc1ccccc1Br	-1	9	101	1.3	25	83
COc1ccc(O)c(C(=O)CC(=O)c2ccccc2C)c1	-50	77	145*	2.3	19	88
O=C(Nc1ccc(Cl)cc1Cl)C1=Cc2ccccc2OC1	-45	221*	141*	5.9*	26	81
CN(C(=O)CCN1C(=O)C2C3C=CC(C3)C2C1=O)c1ccccc1 (stereo unspecified)	2	13	98	/	12	94
Clc1nc(-c2ccccc2)cc(-c2ccc(Br)cc2)n1	13	-6	88	/	-33	138*
O=C(O)c1cc(N/N=C/c2ccc3c(c2)OCCO3)ccc1Cl	48*	82	58	5.5*	-28	120
SMILES	STAT1 inh	APP 5'UTR act	STAT1 act	NF-kB neuron act	STAT3 inh	STAT3 act
O=C(Nc1ccc([N+](=O)[O-])cc1)c1ccccc1F	-43	62	138*	2.5	14	90
CCn1c(=O)c2c(n3c(=S)[nH]nc13)-c1ccccc1CC21CCCCC1	3	0	96	1.1	0	102
CCOC(=O)c1ccc(CC2S/C(=C(\C#N)C(C)=O)NC2=O)cc1 (stereo unspecified)	-2	-12	103	3.5*	-11	109
O=c1[nH]c(N/N=C\c2ccc3c(c2)OCO3)nc2ccccc12	-45	205*	140*	4.4*	35	74
CO/N=C/c1ccc(N2CCCC2)c([N+](=O)[O-])c1	-31	15	130*	2.2	15	89
Cc1ccc(N=C2NC(=O)CS2)c(C)c1	6	-11	94	1.1	2	98
Cc1cc(C(=O)NCc2ccco2)no1	5	-1	96	1.2	3	98
CNc1ccccc1C(=O)OCC(=O)c1ccc(F)cc1	-38	8	132*	1.6	15	94
